Data set [1] concerns MS2 coat protein. As to the kind of experiment: apparent Kd, MS2 coat protein; higher = weaker binding; RNA-MaP array; tryptophan 2.4 mM where present. The procedure, abridged:
(§1)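 Two titrations, one without ligand and one with constant ligand, were run with SNAP-549-labelled MS2 coat protein from 0.7 or 1.5 nM, doubling to 3 µM. The targets were designs transcribed by stalled E. coli RNA polymerase on Illumina sequencing-chip clusters, in 100 mM Tris-HCl pH 7.5, 80 mM KCl, 4 mM MgCl2, BSA, DTT, yeast tRNA and Tween-20. The apparent Kd is the median of filtered per-cluster binding-curve fits, with green signal normalised to red-channel RNA signal and control-cluster median Fmax.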

The test system of data set [2] is MS2 coat protein. Put plainly: apparent Kd, MS2 coat protein; higher = weaker binding; RNA-MaP array; theophylline 2 mM where present. The procedure, abridged:
as §1

Setting [3] is: designed as: OFF switch for tryptophan, no ligand.
Setting [4] is: ligand present: tryptophan, designed as: OFF switch for tryptophan.
[5] abbreviates: designed as: ON switch for tryptophan, no ligand.
[6] abbreviates: ligand present: tryptophan, designed as: ON switch for tryptophan.
The mark [7] stands for this setting: designed as: OFF switch for theophylline, no ligand.
The mark [8] stands for this setting: ligand present: theophylline, designed as: OFF switch for theophylline.
Setting [9] is: designed as: ON switch for theophylline, no ligand.
Setting [10] is: ligand present: theophylline, designed as: ON switch for theophylline.

What is called apparent Kd is a dissociation constant that holds for the conditions of the assay. Consider “UACUUGCUGACGGCCGCCACUAGAACAUGAGGAUCACCCAUGUACCUGGUCCUUCAUGGGUGGACUAGGACCGGGUCAGCAAGAU”, for which the “apparent Kd” value with MS2 coat protein [1] (setting [3]) came out at 339 nM; with MS2 coat protein [1] (setting [4]), 549 nM.
On to “UCGGGCAUAGCGGCCGCCACUGUUUGGCGUGCGGAUGACGGAACAUGAGGAUCACCCAUGUUGUUUAGGACCGGGCUUGCGUCGU”, for which the “apparent Kd” value came to 13.2 nM with MS2 coat protein [1] (setting [3]) and 15.2 nM in the data set on MS2 coat protein [1] (setting [4]).
“UACAUGAGGAUCACCCAUGUCCCAUGUGAACGAGGACCGGUACGGCCGCCACUCGACCGAGGCGGCACAUGAGGAUCACCCGCAU”: the entries for the “apparent Kd” value in the data set on MS2 coat protein [1] (setting [5]) and in the data set on MS2 coat protein [1] (setting [6]) were 736 nM and 1580 nM, respectively.
For “UUCACAUGGUAUGAAUAUACAUACAAGAAACGAGGACCGGUACGGCCGCCACUCGUGCCGGAAACAUGAGGAUCACCCAUGUGUU”, the “apparent Kd” value with MS2 coat protein [1] (setting [3]) turned out to be 37 nM; in the data set on MS2 coat protein [1] (setting [4]) it was 45.4 nM.
As for “AUACAUGAGGAUCACCCAUGUGAUGGCCGGCGAGGACCGGUACGGCCGCCACUCGUGAUCCGUCCUGAAAGCAAAGCUCCCAGCA”, the entries for the “apparent Kd” value in the data set on MS2 coat protein [1] (setting [5]) and in the data set on MS2 coat protein [1] (setting [6]) were 55.2 nM and 122 nM, respectively.
For “AAUAAUAAGAAUAACGUACCAGGUGAUCAACGAGGACCGGUACGGCCGCCACUCGAAACAUGAGGAUCACCCAUGUAAUAACAAU”, the results for the “apparent Kd” value in the data set on MS2 coat protein [1] (setting [3]) and in the data set on MS2 coat protein [1] (setting [4]) were 83.4 nM and 58.3 nM, respectively.
On to “GCAUCCUAGUCGGCCGCCACUGCAACAUGAGGAUCACCCAUGUCAGGCCUCAUGUGUCCUGGUAGCAGGACCGGGACUAGGAUGC”, for which the “apparent Kd” value was found to be 36.8 nM in the data set on MS2 coat protein [1] (setting [5]) and 29.2 nM with MS2 coat protein [1] (setting [6]).
For the sequence “CUACAUUUGUAGAAACCGGUCAACAAUAAUCGAGGACCGGUACGGCCGCCACUCGAUGUAAAAUAAACAUGAGGAUCACCCAUGU”, the “apparent Kd” value in the data set on MS2 coat protein [1] (setting [5]) was found to be 18.1 nM; in the data set with MS2 coat protein [1] (setting [6]) it was 19.3 nM.
As for “UGGGUCGGAUGAGUAAAUUGUCGGACUCAUCGAGGACCGGUACGGCCGCCACUCGGUUGUACAUGAGGAUCACCCAUGUCAGGGU”, the results for the “apparent Kd” value in the data set on MS2 coat protein [1] (setting [5]) and in the data set on MS2 coat protein [1] (setting [6]) were 364 nM and 223 nM, respectively.
Consider “AGCAACAAGUCGGCCGCCACUCAAUAAACAUGAGGAUCACCCAUGUAAAUAACAUGAUAAUAAUAGAGGACCGGGACAGUUGCAU”, for which the “apparent Kd” value with MS2 coat protein [1] (setting [5]) was 14.4 nM; in the data set on MS2 coat protein [1] (setting [6]), 13 nM.
Regarding “UAUAUAUAAAUUGAUACCAGCGAGAAAACAUGAGGAUCACCCAUGUUCGCCCAUGUUAAGCGCCCUUGGCAGCAAUAUUAUUAUU”, the “apparent Kd” value in the data set with MS2 coat protein [2] (setting [7]) turned out to be 24.5 nM; with MS2 coat protein [2] (setting [8]), 73 nM.
On to “GGUGGUGUGACGGAUACCAGCCACCGCGGCAACGCAACAUGAGGAUCACCCAUGUUGGGUGGCCCUUGGCAGCUGUCGUGCGGCG”, for which the figures for the “apparent Kd” value in the data set with MS2 coat protein [2] (setting [9]) and in the data set on MS2 coat protein [2] (setting [10]) were 96.5 nM and 84.7 nM, respectively.
The corresponding values for “UGUAACAUGAGGAUCACCCAUGUAAGUGAUACCAGAUAAGUAGUAGUCCCUUGGCAGCAUAUUGGGAAAGUGUAUAGUGUAUAUG” are 53.3 nM and 61.7 nM.
Turning to “GAUCUGUCGGGUGAUACCAGCCUCGGCACAUCUCGUGCCGAACAUGAGGAUCACCCAUGUGGCCCUUGGCAGCACAUGACAAAUC”, the “apparent Kd” value in the data set with MS2 coat protein [2] (setting [9]) came out at 362 nM; in the data set with MS2 coat protein [2] (setting [10]) it was 55.1 nM.
On the same counts, the results for “AUGUCGUUGAAUAUAGCGGCUUGGAGUGAUACCAGAAUGAUCUAAUUCCCUUGGCAGCAUUACAUGAGGAUCACCCAUGUUCCAG” are 51.1 nM and 39.7 nM.
With “UCACGACGCAUGGAUACCAGCGACAUGAGGAUCACCCAUGUAUGAGGAUCAGCCAUGUUAUGCCCUUGGCAGCCACGAAGGUCAU”, the “apparent Kd” value in the data set on MS2 coat protein [2] (setting [7]) came to 14.1 nM; with MS2 coat protein [2] (setting [8]), 64.1 nM.
Turning to “GCCAGACAUGAGGAUCACCCAUGUAGCGAUACCAGCUCUGUUGUGAGCCCUUGGCAGCGCACUGGCAUCGCGGGUGAUCCUGCAU”, the “apparent Kd” value turned out to be 43.4 nM with MS2 coat protein [2] (setting [9]) and 164 nM in the data set on MS2 coat protein [2] (setting [10]).
Turning to “AGUAUACAUUCUGAUACCAGAGACAUGAGGAUCACCCAUGUCCGAUCGUCCUGCCUCAGACUCCCUUGGCAGCAGGAUAUGUGCU”, the “apparent Kd” value with MS2 coat protein [2] (setting [7]) turned out to be 16.2 nM; with MS2 coat protein [2] (setting [8]) it was 27.6 nM.
Regarding “ACCCUAGCGAUCGCUCGCUAGGGUGCGGAUACCAGCGAGGUCCAUCGCCCUUGGCAGCCGAACAUGAGGAUCACCCAUGUCGGUA”, the “apparent Kd” value was 10.7 nM in the data set on MS2 coat protein [2] (setting [9]) and 14.3 nM in the data set with MS2 coat protein [2] (setting [10]).
As to “UAUACAUGGGAUACCAUGGAUCCGAGUGAUACCAGCUAUCCGAAUAGCCCUUGGCAGCACAGUACAUGAGGAUCACCCAUGUAUA”, the “apparent Kd” value in the data set on MS2 coat protein [2] (setting [9]) is 27.5 nM; in the data set on MS2 coat protein [2] (setting [10]), 33 nM.
Consider “AACAUGAGGAUCACCCAUGUAUUGGGUGAUACCAGCCUGAAUAAUGGCCCUUGGCAGCACCACGCUAACUUUAUGUCUGCGAACC”, for which the “apparent Kd” value worked out at 92.2 nM in the data set on MS2 coat protein [2] (setting [9]) and 162 nM in the data set with MS2 coat protein [2] (setting [10]).
“AGAAUAACACAUGAGGAUCACCCAUGUGAUACCAGCUAGGAAACUAGCCCUUGGCAGCACAUAAUCCUCAUGAAUGUGCUGAAUA”: the results for the “apparent Kd” value with MS2 coat protein [2] (setting [7]) and in the data set on MS2 coat protein [2] (setting [8]) were 70.4 nM and 60.6 nM, respectively.

The record behind these values is the EternaBench riboswitch data.
